Values after ≈ are worked out from the molar mass of the structure shown.

Our source for the EC50 and inhibition values is ChEMBL document CHEMBL1150220, “Additional cytotoxic polyacetylenes from the marine sponge Petrosia species” (2001).

Common to all, as to type: functional
Assay [1] has as its system HCT-15. Nature of the assay: Cytotoxicity against human HCT15 cells. The settings on record: read-out: ED50 (the source's name).
Assay [2] concerns XF498. Nature of the assay: Cytotoxicity against human XF498 cells. Particulars: read-out: ED50 (the source's name).
In assay [3] the test system is SK-MEL-2. The assay can be described thus: Cytotoxicity against human SK-MEL-2 cells. Particulars: read-out: ED50 (the source's name).
The subject of assay [4] is Simian virus 40. The assay can be described thus: Inhibition of SV40 DNA replication assessed as [alpha32P]dATP formation at 500 uM after 90 mins by agarose gel electrophoresis. The settings on record: Betapolyomavirus macacae, 1.5 h. The method, boiled down:
(§1)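 Cell-free SV40 DNA replication in Tris creatine phosphate buffer (pH 7.7) with creatine kinase, 7 mM MgCl2, 0.5 mM DTT, 4 mM ATP, 200 µM UTP/GTP/CTP, 100 µM dATP/dGTP/dCTP, SV40 T-Ag, origin-containing pUC DNA and replication proteins. The [α-32P]dATP variant ran 90 min at 37 °C, was stopped with EDTA/SDS/tRNA, and DNA was resolved on 1.0% agarose (12-14 h, 2 V/cm) and autoradiographed.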

The test system of assay [5] is Simian virus 40. The assay can be described thus: Inhibition of SV40 DNA replication assessed as [alpha32P]dATP formation at 250 uM after 90 mins by agarose gel electrophoresis. The settings on record: Betapolyomavirus macacae, 1.5 h. The method, boiled down:
as §1

For assay [6], the system named is SK-OV-3. The assay can be described thus: Cytotoxicity against human SKOV3 cells. The settings on record: read-out: ED50 (the source's name).
Assay [7] deals with Simian virus 40. Nature of the assay: Inhibition of SV40 DNA replication assessed as [alpha32P]dATP formation at 125 uM after 90 mins by agarose gel electrophoresis. The settings on record: Betapolyomavirus macacae, 1.5 h. The method, boiled down:
as §1

For assay [8], the system named is A549. Nature of the assay: Cytotoxicity against human A549 cells. Particulars: read-out: ED50 (the source's name).

Regarding `C#CCCCCCCCCCCCCCCCC/C=C\CCCC/C=C\CCCCC#C[C@@H](O)C#CCCCCCC/C=C/[C@H](O)C#C`, the EC50 is 2.5 µg/mL (≈ 3.8 µM) in assay [1]; 5.8 µg/mL (≈ 8.83 µM) in assay [2]; 1.5 µg/mL (≈ 2.28 µM) in assay [3]; 1.5 µg/mL (≈ 2.28 µM) in assay [6]; greater than 10 µg/mL in assay [8]. Further, the inhibition at 500 µM in assay [4] came to 100%. Besides, the inhibition at 250 µM in assay [5] is 70%. Also, in assay [7], the inhibition at 125 µM came out at 40%.

Turning to `C#C/C=C\CCCCCCCCCCCCCCC/C=C\CCCC/C=C\CCCCC#C[C@@H](O)C#CCCCCCC/C=C/[C@H](O)C#C`, the EC50 in assay [1] amounted to 1.7 µg/mL (≈ 2.54 µM); in assay [2], 2.5 µg/mL (≈ 3.74 µM); in assay [3], 0.8 µg/mL (≈ 1.2 µM); in assay [6], 2.2 µg/mL (≈ 3.29 µM); in assay [8], 11.3 µg/mL (≈ 16.9 µM). Besides, the inhibition at 500 µM in assay [4] is 100%. In assay [5], the inhibition at 250 µM was found to be 86%. In assay [7], the inhibition at 125 µM was found to be 59%.

For `C#C/C=C\CCCCCCCCCCCCCC/C=C\CCC/C=C/C(O)CCCCC#C[C@H](O)C#CCCCCCC/C=C/[C@H](O)C#C` (some centres not stated), the EC50 in assay [1] amounted to 5 µg/mL (≈ 7.45 µM); in assay [2] it was 8 µg/mL (≈ 11.9 µM); in assay [3], 2.3 µg/mL (≈ 3.43 µM); in assay [6], 1.9 µg/mL (≈ 2.83 µM); in assay [8], 26.3 µg/mL (≈ 39.2 µM). Besides, the inhibition at 500 µM in assay [4] was 100%. Moreover, the inhibition at 250 µM in assay [5] turned out to be 94%. Moreover, in assay [7], the inhibition at 125 µM amounted to 79%.

For `C#C/C=C\CCCCCCCCCCCCC/C=C\CCCC/C=C\CCCCC#C[C@@H](O)C#CCCCCCC/C=C/[C@H](O)C#C` [NOR-3S,14S-PETROCORTYNE A], the EC50 in assay [1] came to 3.5 µg/mL (≈ 5.46 µM); in assay [2], 6.1 µg/mL (≈ 9.52 µM); in assay [3] it was 3.8 µg/mL (≈ 5.93 µM); in assay [6], 4.4 µg/mL (≈ 6.86 µM); in assay [8], 7.3 µg/mL (≈ 11.4 µM). Also, in assay [4], the inhibition at 500 µM was 70%. Besides, the inhibition at 250 µM in assay [5] was 47%. In assay [7], the inhibition at 125 µM was 12%.

With `C#C/C=C\CCCCCCCCCCCCCC/C=C\CCCC/C=C\CCCCc1cc(=O)cc(CCCCCC/C=C/C(O)C#C)o1` (configuration not stated) [PETROCORTYNE C], the EC50 is 7.5 µg/mL (≈ 11.2 µM) in assay [1]; greater than 10 µg/mL in assay [2]; 2.4 µg/mL (≈ 3.58 µM) in assay [3]; 0.7 µg/mL (≈ 1.04 µM) in assay [6]; greater than 10 µg/mL in assay [8]. Moreover, in assay [4], the inhibition at 500 µM was 100%. Moreover, the inhibition at 250 µM in assay [5] came to 100%. Besides, in assay [7], the inhibition at 125 µM amounted to 89%.

`C#C/C=C\CCCCCCCCCCCCC/C=C/C(=O)CCCC/C=C\CCCCC#C[C@@H](O)C#CCCCCCC/C=C/[C@H](O)C#C` [PETROTETRAYNDIOL C]: the EC50 in assay [1] was 5.7 µg/mL (≈ 8.52 µM); in assay [3], 4.1 µg/mL (≈ 6.13 µM); in assay [6], 4.2 µg/mL (≈ 6.28 µM); in assay [8], greater than 10 µg/mL. Besides, the inhibition at 500 µM in assay [4] was found to be 81%. For the same molecule, the inhibition at 250 µM in assay [5] came to 46%. The inhibition at 125 µM in assay [7] is 45%.

In the case of `C#C/C=C\CCCCCCCCCCCCCCC(=O)CCCCC/C=C\CCCCC#CC(O)C#CCCCCCC/C=C/C(O)C#C` (configuration not stated) [PETROTETRAYNDIOL D], the EC50 in assay [1], in assay [2], in assay [3], in assay [6] and in assay [8] was greater than 10 µg/mL throughout. For the same molecule, the inhibition at 500 µM in assay [4] worked out at 100%. Moreover, in assay [5], the inhibition at 250 µM turned out to be 80%. In assay [7], the inhibition at 125 µM was 66%.

Regarding `C#CCCCCCCCCCCCCCCCC/C=C\CCCC/C=C\CC/C=C/C#C[C@@H](O)C#CCCCCCC/C=C/[C@H](O)C#C` [PETROTETRAYNDIOL E], the EC50 in assay [1] came out at 1.8 µg/mL (≈ 2.75 µM); in assay [2], 3.4 µg/mL (≈ 5.19 µM); in assay [3], 1.1 µg/mL (≈ 1.68 µM); in assay [6], 1.7 µg/mL (≈ 2.6 µM); in assay [8], 24.5 µg/mL (≈ 37.4 µM). In addition, in assay [4], the inhibition at 500 µM worked out at 100%. Further, the inhibition at 250 µM in assay [5] worked out at 83%. In addition, the inhibition at 125 µM in assay [7] was determined as 62%.

On to `C#C/C=C\CCCCCCCCCCCCCC/C=C\CCCC/C=C\CCCCC#CC(=O)C#CCCCCCC/C=C/[C@H](O)C#C` [PETROTETRAYNOL A], for which the EC50 is greater than 30 µg/mL in assay [1]; greater than 30 µg/mL in assay [2]; 5.2 µg/mL (≈ 7.96 µM) in assay [3]; 4.6 µg/mL (≈ 7.04 µM) in assay [6]; greater than 30 µg/mL in assay [8]. The inhibition at 500 µM in assay [4] amounted to 100%. Further, the inhibition at 250 µM in assay [5] turned out to be 100%. Also, the inhibition at 125 µM in assay [7] turned out to be 76%.

Take `C#C/C=C\CCCCCCCCCCCCCC/C=C\CCCC/C=C\CCCC(O)C#CC(O)C#CCCCCCC/C=C/[C@H](O)C#C` (some centres not stated) [PETROTETRAYNTRIOL A]: the EC50 in assay [1] was 12.9 µg/mL (≈ 19.2 µM); in assay [2], 18.5 µg/mL (≈ 27.6 µM); in assay [3], 3.9 µg/mL (≈ 5.81 µM); in assay [6] it was 4.2 µg/mL (≈ 6.26 µM); in assay [8], greater than 30 µg/mL. The inhibition at 500 µM in assay [4] worked out at 100%. The inhibition at 250 µM in assay [5] stood at 77%. Moreover, the inhibition at 125 µM in assay [7] was determined as 63%.

In the case of `C#C/C=C\CCCCCCCCCCCCCC/C=C\CCCC/C=C\CCCC/C=C\[C@@H](O)C#CCCCCCC/C=C/[C@H](O)C#C` [PETROTRIYNDIOL A], the EC50 was determined as 0.8 µg/mL (≈ 1.22 µM) in assay [1]; 1.3 µg/mL (≈ 1.98 µM) in assay [2]; 0.6 µg/mL (≈ 0.913 µM) in assay [3]; 0.8 µg/mL (≈ 1.22 µM) in assay [6]; 1.8 µg/mL (≈ 2.74 µM) in assay [8]. In addition, the inhibition at 500 µM in assay [4] was 100%. In addition, the inhibition at 250 µM in assay [5] came to 90%. In assay [7], the inhibition at 125 µM was determined as 62%.
